{
  "source": "ChEMBL document CHEMBL3244396",
  "about": "“Synthesis and antileukemic activity of 5-substituted 2,3-dihydro-6,7-bis(hydroxymethyl)-1H-pyrrolizine diesters” (J Med Chem, 1977)",
  "key": {"Mus musculus [1]": {"system": "Mus musculus", "assay": "Toxicity in female CDF1 mouse allografted with mouse P388 cells assessed as animal survival at 400 mg/kg, ip administered daily for 9 days as saline with Tween-80 solution starting 24 hrs after tumor inoculation", "format": "organism-based", "parameters": "dose 400 mg/kg, route intraperitoneal", "conditions": "in vivo", "how_it_was_run": "(§1)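 P-388 leukemia ascitic fluid implanted ip. Compound dosed ip in saline with Tween-80 vehicle, once daily for nine doses from 24 h after tumor inoculation. Acute toxicity scored as toxicity-day survivors per group. Survival was followed up to 30 days, with 30-day survival counted as \"cure\". Follows NCI screening protocols.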"}, "P388 [2]": {"system": "P388", "assay": "Antitumor activity against mouse P388 cells allografted in female CDF1 mouse assessed as disease cures by measuring 30-days host survival at 400 mg/kg, ip administered daily for 9 days as saline with Tween-80 solution starting 24 hrs after tumor inoculation relative to control", "format": "functional", "conditions": "route intraperitoneal", "how_it_was_run": "(§2)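 P388 ascitic cell inoculum given ip to CDF1 mice of the sex in each line. Nine daily ip doses in saline with Tween-80 as vehicle, starting 24 h after inoculation. Median survival time expressed as %T/C (>125 significant); \"cure\" defined as 30-day survival.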"}, "P388 [3]": {"system": "P388", "assay": "Antitumor activity against mouse P388 cells allografted in female CDF1 mouse assessed as disease cures by measuring 30-days host survival at 200 mg/kg, ip administered daily for 9 days as saline with Tween-80 solution starting 24 hrs after tumor inoculation relative to control", "format": "functional", "conditions": "route intraperitoneal", "how_it_was_run": "as §2"}, "P388 [4]": {"system": "P388", "assay": "Antitumor activity against mouse P388 cells allografted in female CDF1 mouse assessed as disease cures by measuring 30-days host survival at 100 mg/kg, ip administered daily for 9 days as saline with Tween-80 solution starting 24 hrs after tumor inoculation relative to control", "format": "functional", "conditions": "route intraperitoneal", "how_it_was_run": "as §2"}, "P388 [5]": {"system": "P388", "assay": "Antitumor activity against mouse P388 cells allografted in female CDF1 mouse assessed as disease cures by measuring 30-days host survival at 54 mg/kg, ip administered daily for 9 days as saline with Tween-80 solution starting 24 hrs after tumor inoculation relative to control", "format": "functional", "conditions": "route intraperitoneal", "how_it_was_run": "as §2"}, "P388 [6]": {"system": "P388", "assay": "Antitumor activity against mouse P388 cells allografted in female CDF1 mouse assessed as disease cures by measuring 30-days host survival at 27 mg/kg, ip administered daily for 9 days as saline with Tween-80 solution starting 24 hrs after tumor inoculation relative to control", "format": "functional", "conditions": "route intraperitoneal", "how_it_was_run": "as §2"}, "P388 [7]": {"system": "P388", "assay": "Antitumor activity against mouse P388 cells allografted in female CDF1 mouse assessed as disease cures by measuring 30-days host survival at 13.5 mg/kg, ip administered daily for 9 days as saline with Tween-80 solution starting 24 hrs after tumor inoculation relative to control", "format": "functional", "conditions": "route intraperitoneal", "how_it_was_run": "as §2"}, "P388 [8]": {"system": "P388", "assay": "Antitumor activity against mouse P388 cells allografted in female CDF1 mouse assessed as change in body weight at 400 mg/kg, ip administered daily for 9 days as saline with Tween-80 solution starting 24 hrs after tumor inoculation", "format": "functional", "conditions": "route intraperitoneal", "how_it_was_run": "(§3)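 Ascitic fluid carrying P388 cells was inoculated ip. Compound was given ip in nine daily doses, starting 24 h after inoculation, in Klucel (hydroxypropylcellulose) suspension or in saline with Tween-80. Body-weight difference (treated minus control) was recorded on day 5. Survival was scored as %T/C of median survival time, and 30-day survival counted as cure.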"}, "P388 [9]": {"system": "P388", "assay": "Antitumor activity against mouse P388 cells allografted in female CDF1 mouse assessed as change in body weight at 200 mg/kg, ip administered daily for 9 days as saline with Tween-80 solution starting 24 hrs after tumor inoculation", "format": "functional", "conditions": "route intraperitoneal", "how_it_was_run": "as §3"}, "P388 [10]": {"system": "P388", "assay": "Antitumor activity against mouse P388 cells allografted in female CDF1 mouse assessed as change in body weight at 100 mg/kg, ip administered daily for 9 days as saline with Tween-80 solution starting 24 hrs after tumor inoculation", "format": "functional", "conditions": "route intraperitoneal", "how_it_was_run": "as §3"}, "P388 [11]": {"system": "P388", "assay": "Antitumor activity against mouse P388 cells allografted in female CDF1 mouse assessed as change in body weight at 54 mg/kg, ip administered daily for 9 days as saline with Tween-80 solution starting 24 hrs after tumor inoculation", "format": "functional", "conditions": "route intraperitoneal", "how_it_was_run": "as §3"}, "P388 [12]": {"system": "P388", "assay": "Antitumor activity against mouse P388 cells allografted in female CDF1 mouse assessed as change in body weight at 27 mg/kg, ip administered daily for 9 days as saline with Tween-80 solution starting 24 hrs after tumor inoculation", "format": "functional", "conditions": "route intraperitoneal", "how_it_was_run": "as §3"}, "P388 [13]": {"system": "P388", "assay": "Antitumor activity against mouse P388 cells allografted in female CDF1 mouse assessed as change in body weight at 13.5 mg/kg, ip administered daily for 9 days as saline with Tween-80 solution starting 24 hrs after tumor inoculation", "format": "functional", "conditions": "route intraperitoneal", "how_it_was_run": "as §3"}, "Mus musculus [14]": {"system": "Mus musculus", "assay": "Toxicity in female CDF1 mouse allografted with mouse P388 cells assessed as animal survival at 200 mg/kg, ip administered daily for 9 days as saline with Tween-80 solution starting 24 hrs after tumor inoculation", "format": "organism-based", "parameters": "dose 200 mg/kg, route intraperitoneal", "conditions": "in vivo", "how_it_was_run": "as §1"}, "Mus musculus [15]": {"system": "Mus musculus", "assay": "Toxicity in female CDF1 mouse allografted with mouse P388 cells assessed as animal survival at 100 mg/kg, ip administered daily for 9 days as saline with Tween-80 solution starting 24 hrs after tumor inoculation", "format": "organism-based", "parameters": "dose 100 mg/kg, route intraperitoneal", "conditions": "in vivo", "how_it_was_run": "as §1"}, "Mus musculus [16]": {"system": "Mus musculus", "assay": "Toxicity in female CDF1 mouse allografted with mouse P388 cells assessed as animal survival at 54 mg/kg, ip administered daily for 9 days as saline with Tween-80 solution starting 24 hrs after tumor inoculation", "format": "organism-based", "parameters": "dose 54 mg/kg, route intraperitoneal", "conditions": "in vivo", "how_it_was_run": "as §1"}, "Mus musculus [17]": {"system": "Mus musculus", "assay": "Toxicity in female CDF1 mouse allografted with mouse P388 cells assessed as animal survival at 27 mg/kg, ip administered daily for 9 days as saline with Tween-80 solution starting 24 hrs after tumor inoculation", "format": "organism-based", "parameters": "dose 27 mg/kg, route intraperitoneal", "conditions": "in vivo", "how_it_was_run": "as §1"}, "Mus musculus [18]": {"system": "Mus musculus", "assay": "Toxicity in female CDF1 mouse allografted with mouse P388 cells assessed as animal survival at 13.5 mg/kg, ip administered daily for 9 days as saline with Tween-80 solution starting 24 hrs after tumor inoculation", "format": "organism-based", "parameters": "dose 13.5 mg/kg, route intraperitoneal", "conditions": "in vivo", "how_it_was_run": "as §1"}},
  "data": [
    {"smiles": "OCc1c(CO)c(-c2ccc(Cl)c(Cl)c2)n2c1CCC2", "values": [
      {"measurement": "Activity", "setting": "Mus musculus [1]", "value": "Non-toxic"},
      {"measurement": "T/C", "setting": "P388 [2]", "value": 127, "unit": "%"},
      {"measurement": "T/C", "setting": "P388 [3]", "value": 116, "unit": "%"},
      {"measurement": "T/C", "setting": "P388 [4]", "value": 116, "unit": "%"},
      {"measurement": "T/C", "setting": "P388 [5]", "value": 109, "unit": "%"},
      {"measurement": "T/C", "setting": "P388 [6]", "value": 109, "unit": "%"},
      {"measurement": "T/C", "setting": "P388 [7]", "value": 107, "unit": "%"},
      {"measurement": "Activity", "setting": "P388 [8]", "value": -1, "unit": "g"},
      {"measurement": "Activity", "setting": "P388 [9]", "value": -0.9, "unit": "g"},
      {"measurement": "Activity", "setting": "P388 [10]", "value": 0.5, "unit": "g"},
      {"measurement": "Activity", "setting": "P388 [11]", "value": -0.6, "unit": "g"},
      {"measurement": "Activity", "setting": "P388 [12]", "value": -0.3, "unit": "g"},
      {"measurement": "Activity", "setting": "P388 [13]", "value": 0, "unit": "g"},
      {"measurement": "Activity", "setting": "Mus musculus [14]", "value": "Non-toxic"},
      {"measurement": "Activity", "setting": "Mus musculus [15]", "value": "Non-toxic"},
      {"measurement": "Activity", "setting": "Mus musculus [16]", "value": "Non-toxic"},
      {"measurement": "Activity", "setting": "Mus musculus [17]", "value": "Non-toxic"},
      {"measurement": "Activity", "setting": "Mus musculus [18]", "value": "Non-toxic"}
    ]}
  ]
}
